Assay [1] addresses T1, GABA-A receptor; GABA-A site (alpha1/beta2 interface) (Homo sapiens, UniProt P14867+P47870).
T1 sequence (P14867 whole entry): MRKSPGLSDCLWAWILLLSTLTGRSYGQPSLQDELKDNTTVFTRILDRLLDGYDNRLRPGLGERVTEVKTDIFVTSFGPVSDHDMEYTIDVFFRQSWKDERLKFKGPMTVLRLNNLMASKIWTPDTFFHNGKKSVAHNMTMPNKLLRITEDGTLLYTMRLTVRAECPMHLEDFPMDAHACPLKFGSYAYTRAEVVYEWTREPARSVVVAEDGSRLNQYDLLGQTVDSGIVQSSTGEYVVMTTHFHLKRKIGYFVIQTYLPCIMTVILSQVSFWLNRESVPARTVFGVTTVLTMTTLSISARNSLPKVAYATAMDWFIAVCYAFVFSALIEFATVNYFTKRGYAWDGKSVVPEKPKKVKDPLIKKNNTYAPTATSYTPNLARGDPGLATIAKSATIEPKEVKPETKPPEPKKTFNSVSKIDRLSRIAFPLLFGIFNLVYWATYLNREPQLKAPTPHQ
T1 sequence (P47870 whole entry): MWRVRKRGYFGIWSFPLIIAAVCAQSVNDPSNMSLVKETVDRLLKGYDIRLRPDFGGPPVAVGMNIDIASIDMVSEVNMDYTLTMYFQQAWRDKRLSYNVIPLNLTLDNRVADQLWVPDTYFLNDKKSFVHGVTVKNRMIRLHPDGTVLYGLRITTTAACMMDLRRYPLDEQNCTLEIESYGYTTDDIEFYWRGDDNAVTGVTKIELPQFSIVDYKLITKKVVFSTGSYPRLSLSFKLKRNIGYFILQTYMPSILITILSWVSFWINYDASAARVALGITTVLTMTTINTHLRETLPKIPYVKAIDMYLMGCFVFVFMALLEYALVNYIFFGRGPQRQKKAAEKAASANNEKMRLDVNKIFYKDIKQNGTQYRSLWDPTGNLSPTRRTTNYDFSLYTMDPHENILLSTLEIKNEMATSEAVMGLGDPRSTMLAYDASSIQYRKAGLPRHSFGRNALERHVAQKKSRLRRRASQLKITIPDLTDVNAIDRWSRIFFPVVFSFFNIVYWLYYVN
Description: Modulation of GABA Aalpha1beta2 receptor expressed in Xenopus laevis oocytes assessed as potentiation of GABA-induced chloride current at holding potential -70 mV by two-microelectrode voltage clamp technique. It is filed as cell-based, Oocyte. In short, it runs like this: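 Stage V–VI Xenopus oocytes, defolliculated with 2 mg/mL collagenase, injected with α(1, 2, 3 or 5) and β2 cRNAs mixed 1:1, then kept at 18 °C in ND96 (pH 7.4). Enhancement = I(GABA+compound)/IGABA − 1. Curves were Hill-fitted for EC50. Bath DMSO was at most 0.3%, matched in controls.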

The target of assay [2] is T2, Gamma-aminobutyric acid receptor subunit alpha-1/ beta-1 (Homo sapiens, UniProt P14867+P18505).
T2 sequence (P14867 whole entry): T1 sequence (P14867 whole entry)
T2 sequence (P18505 whole entry): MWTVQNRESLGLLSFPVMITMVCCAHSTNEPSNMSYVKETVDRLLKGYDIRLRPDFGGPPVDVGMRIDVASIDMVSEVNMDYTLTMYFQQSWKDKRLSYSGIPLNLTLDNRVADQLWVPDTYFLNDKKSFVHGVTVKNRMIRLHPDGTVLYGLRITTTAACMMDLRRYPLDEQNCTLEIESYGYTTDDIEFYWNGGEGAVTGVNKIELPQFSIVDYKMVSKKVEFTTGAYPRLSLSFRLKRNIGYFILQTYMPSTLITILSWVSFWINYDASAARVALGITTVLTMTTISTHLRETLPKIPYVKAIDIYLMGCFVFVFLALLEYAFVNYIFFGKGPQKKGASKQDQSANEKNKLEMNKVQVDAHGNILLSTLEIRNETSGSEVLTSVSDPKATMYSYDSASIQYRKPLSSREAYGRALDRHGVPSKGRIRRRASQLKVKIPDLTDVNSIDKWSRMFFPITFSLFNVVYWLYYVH
Kind of assay: Modulation of GABA Aalpha1beta1 receptor expressed in Xenopus laevis oocytes assessed as potentiation of GABA-induced chloride current at holding potential -70 mV by two-microelectrode voltage clamp technique. It is filed as cell-based, Oocyte. In a few lines:
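Stage V–VI Xenopus oocytes were injected with subunit cRNAs, with α1 and β1 mixed 3:1 for α1β1, and kept at +18 °C in modified ND96 at pH 7.4. Two-electrode voltage clamp was run at -70 mV and ambient temperature. Test GABA gave 3–7% of maximal current, set for each oocyte. Enhancement was (I(GABA+compound)/IGABA) − 1. EC50 came from a Hill fit. DMSO (max 0.3%) was matched in controls.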

The subject of the next assay is Oocyte. Description: Modulation of GABA alpha1beta2gamma2s receptor expressed in Xenopus laevis oocytes assessed as potentiation of GABA-induced chloride current at holding potential -70 mV by two-microelectrode voltage clamp technique relative to GABA. It is filed as cell-based. In short, it runs like this: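 Oocytes were injected with α1, β2 and γ2s cRNAs mixed 1:1:10 and stored at 18 °C in ND96 (pH 7.4). GABA was applied at a concentration giving 3–7% of maximal current, determined for each oocyte. Enhancement was taken as (I(GABA+compound)/IGABA) − 1. Concentration–response data were fitted to a Hill equation. Control solutions carried equal DMSO, at most 0.3%.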

For assay [3], the target named is Gamma-aminobutyric acid receptor subunit alpha-2/beta-2 (Homo sapiens) (UniProt P47870+P47869). Description: Modulation of GABA Aalpha2beta2 receptor expressed in Xenopus laevis oocytes assessed as potentiation of GABA-induced chloride current at holding potential -70 mV by two-microelectrode voltage clamp technique relative to GABA. It is filed as cell-based. The note with it: Oocyte. In a few lines:
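Oocytes were injected with α1, α2, α3 or α5 plus β2 cRNA at a 1:1 ratio and stored at 18 °C in ND96, pH 7.4. Enhancement was (I(GABA+compound)/IGABA)−1, and concentration-response data were Hill-fitted for EC50 and nH. Matched DMSO was ≤0.3%.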

Usually EC50 stands for the midpoint of the concentration-response curve.

With `C=CCc1ccc(O)c(-c2ccc(O)c(CC=C)c2)c1` [HONOKIOL], the EC50 in assay [1] turned out to be 39.3 µM; in assay [2], 57 µM. Further, the Smax in the assay with Oocyte was 1320%; in assay [3] it was 1130%.

The values above are taken from ChEMBL document CHEMBL1811845, “Modulation of GABAA-receptors by honokiol and derivatives: subtype selectivity and structure-activity relationship” (J Med Chem, 2011).
